Tests used:
[1] = target: T1, SHIP2 (Homo sapiens, UniProt O15357); test: malachite green assay for phosphatase activity, SHIP2; assay type: biochemical; conditions: compounds evaluated at 1 mM, described in words
T1 sequence (O15357 1-1258): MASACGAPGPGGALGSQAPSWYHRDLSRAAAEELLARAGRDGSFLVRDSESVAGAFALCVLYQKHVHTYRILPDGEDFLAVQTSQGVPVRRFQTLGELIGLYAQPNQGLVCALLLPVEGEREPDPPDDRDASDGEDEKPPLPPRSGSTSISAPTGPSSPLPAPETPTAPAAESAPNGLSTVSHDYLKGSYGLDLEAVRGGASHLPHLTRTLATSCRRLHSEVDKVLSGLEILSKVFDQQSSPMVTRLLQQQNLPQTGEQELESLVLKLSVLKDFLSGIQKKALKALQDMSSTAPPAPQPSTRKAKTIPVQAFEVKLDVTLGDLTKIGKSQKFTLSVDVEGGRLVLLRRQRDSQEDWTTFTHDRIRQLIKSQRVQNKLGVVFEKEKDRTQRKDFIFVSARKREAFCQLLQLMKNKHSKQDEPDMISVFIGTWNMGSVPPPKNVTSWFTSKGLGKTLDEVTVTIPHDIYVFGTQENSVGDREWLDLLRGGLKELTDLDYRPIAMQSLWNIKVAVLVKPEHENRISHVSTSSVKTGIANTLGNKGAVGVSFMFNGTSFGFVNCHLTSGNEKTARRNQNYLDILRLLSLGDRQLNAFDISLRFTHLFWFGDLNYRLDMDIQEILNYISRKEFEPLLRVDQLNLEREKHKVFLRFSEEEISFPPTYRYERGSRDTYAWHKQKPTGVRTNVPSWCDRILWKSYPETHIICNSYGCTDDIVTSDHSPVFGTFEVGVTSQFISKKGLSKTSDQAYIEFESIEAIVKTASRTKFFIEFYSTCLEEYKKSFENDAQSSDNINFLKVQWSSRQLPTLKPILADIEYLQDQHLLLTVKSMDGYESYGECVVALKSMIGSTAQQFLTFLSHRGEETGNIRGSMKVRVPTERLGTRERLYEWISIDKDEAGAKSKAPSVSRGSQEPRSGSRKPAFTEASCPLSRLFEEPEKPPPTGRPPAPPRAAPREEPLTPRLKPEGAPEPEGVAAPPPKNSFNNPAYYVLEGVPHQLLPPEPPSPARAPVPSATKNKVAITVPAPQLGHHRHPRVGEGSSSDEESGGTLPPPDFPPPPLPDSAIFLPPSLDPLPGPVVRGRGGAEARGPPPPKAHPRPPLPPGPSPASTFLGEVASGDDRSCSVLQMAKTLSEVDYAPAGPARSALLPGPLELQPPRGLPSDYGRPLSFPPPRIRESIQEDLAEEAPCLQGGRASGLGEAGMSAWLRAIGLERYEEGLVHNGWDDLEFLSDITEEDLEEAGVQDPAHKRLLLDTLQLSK
Summary of the method: (§1)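 Phosphate released from C8-PI(3,4,5)P3 (short-chain substrate used to avoid micelles) measured by malachite green colorimetric readout. Reactions contained only SHIP enzyme, buffer and substrate, with no surfactant. Test compounds were tested at 1 mM from DMSO/buffer mixtures. Values are means of at least 3 measurements, with standard deviation.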

[2] = solubility in water; assay type: physicochemical; conditions: in words
[3] = target: T2, SHIP1 (Homo sapiens, UniProt Q92835); test: malachite green assay for phosphatase activity, SHIP1; assay type: biochemical; conditions: described in words; for Inhibition of SHIP1: malachite green assay, compounds evaluated at 1 mM; for selectivity between SHIP1 and SHIP2: malachite green assay at 1 mM
T2 sequence (Q92835 1-1189): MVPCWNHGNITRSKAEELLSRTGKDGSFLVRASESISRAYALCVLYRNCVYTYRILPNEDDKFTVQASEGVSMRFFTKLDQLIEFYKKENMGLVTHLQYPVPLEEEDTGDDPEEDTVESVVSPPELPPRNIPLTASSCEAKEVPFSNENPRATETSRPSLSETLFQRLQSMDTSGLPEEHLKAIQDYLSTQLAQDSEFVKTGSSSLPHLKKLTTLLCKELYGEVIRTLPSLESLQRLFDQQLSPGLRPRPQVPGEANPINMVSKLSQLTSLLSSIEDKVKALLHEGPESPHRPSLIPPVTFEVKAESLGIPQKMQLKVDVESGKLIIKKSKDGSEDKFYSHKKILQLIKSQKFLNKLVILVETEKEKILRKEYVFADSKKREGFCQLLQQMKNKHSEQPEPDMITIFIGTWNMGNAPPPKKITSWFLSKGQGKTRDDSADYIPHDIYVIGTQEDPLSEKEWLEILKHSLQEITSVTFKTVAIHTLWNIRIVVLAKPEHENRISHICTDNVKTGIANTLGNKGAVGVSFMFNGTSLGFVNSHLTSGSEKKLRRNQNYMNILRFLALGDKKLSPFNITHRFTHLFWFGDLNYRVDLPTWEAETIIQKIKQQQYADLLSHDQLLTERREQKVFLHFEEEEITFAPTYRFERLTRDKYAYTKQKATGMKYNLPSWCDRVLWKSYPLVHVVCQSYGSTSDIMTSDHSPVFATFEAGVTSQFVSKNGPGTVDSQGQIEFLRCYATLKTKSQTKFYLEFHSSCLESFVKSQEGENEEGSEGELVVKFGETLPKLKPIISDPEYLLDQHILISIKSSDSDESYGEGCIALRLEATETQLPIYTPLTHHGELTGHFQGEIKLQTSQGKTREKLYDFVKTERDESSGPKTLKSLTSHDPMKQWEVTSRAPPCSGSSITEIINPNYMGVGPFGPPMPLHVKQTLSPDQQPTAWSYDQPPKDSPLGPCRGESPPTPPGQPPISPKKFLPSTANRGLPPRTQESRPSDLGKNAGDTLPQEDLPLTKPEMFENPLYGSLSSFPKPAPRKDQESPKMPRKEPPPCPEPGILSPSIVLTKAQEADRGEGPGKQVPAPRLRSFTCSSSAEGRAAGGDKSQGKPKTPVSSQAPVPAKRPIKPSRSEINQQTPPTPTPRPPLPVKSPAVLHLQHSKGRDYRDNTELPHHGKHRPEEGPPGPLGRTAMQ
Summary of the method: as §1

[4] = test system: mice; conditions: treatment of mice; cited from earlier work
[5] = target: T2, SHIP1; test: fluorescence polarization; assay type: biochemical; conditions: general statement in the docking discussion
[6] = target: T2, SHIP1; conditions: read-out: IC50 for SHIP1; cited from earlier work
[7] = target: T1, SHIP2; conditions: ref 19a; cited from earlier work
[8] = solubility in DMSO; conditions: in words
[9] = test system: microglial cell lines; conditions: a number of microglial cell lines; cited from earlier work

Row | SMILES | Inhibition of SHIP2 [1] | solubility in water [2] | Inhibition of SHIP1 [3] | further results
1 | CC(C)CCC[C@@H](C)[C@H]1CC[C@H]2[C@@H]3CC[C@H]4C[C@@H](N)[C@H](N)C[C@]4(C)[C@H]3CC[C@]12C [Compound 47] | least effective inhibitors | insoluble in water | least effective inhibitors | –
2 | CC(C)CCC[C@@H](C)[C@H]1CC[C@H]2[C@@H]3CCC4C[C@H](N)CC[C@]4(C)[C@H]3CC[C@]12C.Cl (stereo partly drawn) [Compound 1, 3α-Aminocholestane Hydrochloride] | significant activity | – | significant activity | in vivo bioactivity [4]: in vivo bioactivity comparable to genetic phenotypes observed in SHIP knockout mice; selectivity between the two SHIP paralogs [5]: some selectivity for SHIP1; IC50 [6]: ~10 µM; selective for SHIP1 over SHIP2 [7]: at least 4 fold; solubility in DMSO [8]: insoluble in DMSO; solubility in DMSO ([8]; listed as 3AC): nearly insoluble in DMSO; selectivity between SHIP1 and SHIP2 [3]: more selectivity for SHIP1; microglial phagocytosis of dead neurons [9]: much less effective
3 | CC(C)CCC[C@@H](C)[C@H]1CC[C@H]2[C@@H]3CC[C@H]4C[C@H](N(C)C)CC[C@]4(C)[C@H]3CC[C@]12C [Compound 15] | significantly less effect | – | active | selectivity between SHIP1 and SHIP2 [3]: selective inhibition of SHIP1
4 | CC(C)CCCC(C)C1CCC2C3CCC4CC(O)C(N)CC4(C)C3CCC12C (stereo not shown) [Compound 37] | – | insoluble in water | significant inhibition of SHIP1 | –
5 | CC(C)CCC[C@@H](C)[C@H]1CC[C@H]2[C@@H]3CC[C@H]4CC(N)C(N)C[C@]4(C)[C@H]3CC[C@]12C (stereo partly shown) [Compound 45] | – | insoluble in water | – | –

Second part, led by results:

Row | Inhibition of SHIP2 [1] | solubility in water [2] | Inhibition of SHIP1 [3] | SMILES | further results
6 | inactive | – | inactive | CC(=O)NC1CCC2(C)C(CCC3C2CCC2(C)C(C(C)CCCC(C)C)CCC32)C1 (stereo not shown) [Compound 13] | –
7 | significant activity | – | significant activity | CC(C)CCCC(C)C1CCC2C3CCC4CC(N)CCC4(C)C3CCC12C.Cl (stereo not shown) [Compound 11] | –
8 | inactive | – | inactive | CC(C)CCC[C@@H](C)[C@H]1CC[C@H]2[C@@H]3CC[C@H]4C[C@H](NS(C)(=O)=O)CC[C@]4(C)[C@H]3CC[C@]12C [Compound 12] | –
